A selection: hits, their analogues and other compounds. The true share with any hit is near 2%.
GSTO1 inh: GSTO1 inhibition, counter-screen for RBBP9 inhibitors; 1.1% of 300,000 active; recombinant GSTO1, activity-based probe fluorescence polarization; P78417; AID 1974; inhibition, % at 5.96 µM;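 active = inhibition above the campaign mean inhibition plus 3 SD, cut at about 35% in these data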;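 also: 0% = GSTO1-1 with DMSO and 100% = wells lacking GSTO1-1 enzyme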
UCH37 inh: blocks the human deubiquitinase UCH37; Q9Y5K5; purified proteasome/UCH37, Ub-AMC cleavage fluorescence; inhibition, % (no concentration beside the values); 0.33% of 330,000 active; AID 588478;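 active = mean inhibition over replicate wells above about 20%, limit read from the data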;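 also: 0% = compound-free wells with enzyme and 100% = wells lacking proteasome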
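assay system = human UCH37 enzyme supplied as purified proteasome complex | amount = proteasome at 0.15 nM in the dispensed enzyme solution | schedule = 30 min compound-proteasome preincubation then 25 min substrate reaction, room temperature | measured by = fluorescence, ex 355 nm, em 460 nm | benchmarks = no-proteasome wells (full inhibition) and compound-free wells (no inhibition)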
Fh CTSL1 inh: counter-screen for PFM18AAP inhibitors: inhibitors of F. hepatica cathepsin L1. 0.49% of 300,000 active. inhibition, % at 5.96 µM. recombinant F. hepatica cathepsin L1, Z-Leu-Arg-MCA fluorescence;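 active = inhibition above the mean of all tested compounds plus 3 SD, set per screening campaign, cut at about 17% in these data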;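 also: 0% = plate median of test compound wells and 100% = 1 µM Z-Phe-Ala-diazomethylketone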
PP5 inh: blocks human protein phosphatase 5 activity; AID 1987; 0.18% of 320,000 active; inhibition, % at 6.7 µM; purified PP5c, OMFP substrate fluorescence; P53041;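 active = inhibition above the campaign's mean inhibition across all tested compounds plus 3 SD, cut at about 9.5% in these data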;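 also: 0% = DMSO only and 100% = 100 µM cantharidin control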
Target sequence (P53041 whole entry, looked up): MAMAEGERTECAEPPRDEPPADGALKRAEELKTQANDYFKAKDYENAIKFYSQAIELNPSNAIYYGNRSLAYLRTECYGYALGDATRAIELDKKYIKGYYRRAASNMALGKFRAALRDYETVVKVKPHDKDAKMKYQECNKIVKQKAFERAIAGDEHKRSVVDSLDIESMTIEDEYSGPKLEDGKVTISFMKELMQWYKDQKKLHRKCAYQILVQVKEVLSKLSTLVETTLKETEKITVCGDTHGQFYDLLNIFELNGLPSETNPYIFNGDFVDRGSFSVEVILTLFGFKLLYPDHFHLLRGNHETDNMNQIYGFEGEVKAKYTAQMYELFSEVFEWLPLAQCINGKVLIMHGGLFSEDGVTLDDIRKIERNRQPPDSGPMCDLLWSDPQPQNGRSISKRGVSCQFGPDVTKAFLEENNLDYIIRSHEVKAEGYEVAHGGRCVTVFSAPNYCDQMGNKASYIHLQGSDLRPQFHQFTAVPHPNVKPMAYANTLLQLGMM
Apaf-1 inh: human Apaf-1 inhibition | reconstituted apoptosome caspase-3 activity, DEVD-Rh110 fluorescence | AID 489030 | inhibition, % at 20 µM | 0.71% of 330,000 active | O14727; active = inhibition of at least 40% at 20 µM;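 also: plate controls were DMSO wells for no effect and DEVD-CHO caspase inhibitor wells for full effect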
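Material: reconstituted apoptosome with Apaf-1, cytochrome c, caspase-9, procaspase-3, dATP; medium: pH 7.5 Hepes buffer with CHAPS, BSA, DTT; also added: cytochrome c and DEVD-Rh110 substrate; timing: 30 min plus 50 min, RT; signal: Rh110 fluorescence intensity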
PAD4 inh: PAD4 (human) enzyme inhibition; recombinant PAD4, RCA probe fluorescence polarization; inhibition, % at 6.36 µM; 0.41% of 330,000 active; Q9UM07; AID 485272;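 active = percent inhibition above a cutoff equal to the mean of all tested compounds plus 3 SD, cut at about 15% in these data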;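 also: 0% = PAD4 with RCA probe and DMSO and 100% = probe without PAD4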
GSTO1 confirm: GSTO1 (human) inhibition, confirmation; shares compounds with GSTO1 inh; AID 2176; recombinant GSTO1, probe fluorescence polarization; 54% of 2,400 active; inhibition, % at 5.96 µM;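 active = inhibition above the primary screen's cutoff, its mean inhibition plus 3 SD, cut at about 35% in these data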;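 also: loss of polarization as inhibitors block binding of rhodamine sulfonate ester activity probe; 0% = GSTO1 with DMSO and 100% = wells lacking GSTO1 enzyme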
* = called active by the depositor; i = inactive; nt = no result given.

SMILES	GSTO1 inh	UCH37 inh	Fh CTSL1 inh	PP5 inh	Apaf-1 inh	PAD4 inh	GSTO1 confirm
Fc1ccccc1COc1ccc(C=Nn2cnnc2)cc1	nt	2	nt	nt	nt	nt	nt
Cc1nc(Cl)c(C(=O)NCc2ccccc2)c(C)c1Cl	6	3	-6	1	-6	2	nt
Cn1nccc1C(=O)Oc1cccc(C=NNC(=O)c2ccccc2O)c1	nt	-1	nt	nt	nt	nt	nt
CC1(C(=O)NC2CCCCC2)CCC(=O)N1Cc1cccnc1 (configuration not stated)	52*	0	0	0	5	1	5
Cc1ccc(S(=O)(=O)N2CCN(CC(=O)N/N=C\c3ccc(O)c(O)c3)CC2)cc1	46*	nt	6	1	-8	2	3
CCN(C(=O)Cn1cc(C(=O)C(=O)N2CCOCC2)c2ccccc21)c1ccccc1	67*	5	-2	1	-7	4	2
O=C(NN=Cc1ccc(O)c(O)c1)c1cccc(S(=O)(=O)N2CCCCC2)c1	nt	3	nt	nt	nt	nt	nt
COC(=O)C1Cc2c([nH]c3ccccc23)C2(CCN(Cc3ccccc3)CC2)N1 (configuration not stated)	62*	3	6	-1	9	2	4
Cc1[nH]n(-c2cccc3ccccc23)c(=O)c1/C=N/NC(=O)c1cccc([N+](=O)[O-])c1	-9	nt	6	3	16	-2	nt
Oc1ccc(-c2cn3ccccc3n2)cc1O	43*	0	-1	-1	-4	0	4
O=C(NCCN1CCOCC1)NC1(C(F)(F)F)Oc2ccc(Cl)cc2O1 (configuration not stated)	49*	1	-5	1	nt	-4	6
O=C(NN=Cc1cc(Br)cs1)c1ccncc1	nt	8	nt	nt	nt	nt	nt
COc1cccc(C=NN2CCN(c3ccncc3S(=O)(=O)N3CCCCC3)CC2)c1	nt	4	nt	nt	nt	nt	nt
NC(=O)c1ccc(-n2nnnc2SCC(=O)Nc2ccccc2)cc1	-1	2	-2	-1	11	1	nt
Nc1nonc1-n1nnc(C(=O)NN=CC2CC=CCC2)c1CSc1ccccc1 (configuration not stated)	nt	5	nt	nt	nt	nt	nt
CC(C)c1ccc(NS(=O)(=O)c2ccc3c(c2)oc(=O)n3C)cc1	65*	3	0	2	15	-1	65*
O=C(NCc1ccc2c(c1)OCO2)c1nnc(Cc2ccc(Cl)cc2)o1	59*	1	1	0	-4	-2	1
Cc1ccc(CSCC(=O)NN=Cc2ccc(OCC(=O)Nc3ccc(C)cc3)cc2)cc1	nt	-8	nt	nt	nt	nt	nt
CC(C)(C)OC(=O)NCCCC[C@H](NC(=O)c1[nH]cnc1C(=O)Nc1ccc(Cl)cc1)C(=O)OC(C)(C)C	-16	-2	5	9	10	4	nt
O=C(NCc1cccnc1)NC1(C(F)(F)F)Oc2ccccc2O1	41*	3	-2	3	7	-5	2
CC1=NN(c2ccccc2)C(=O)/C1=C/c1cc2cc(C)ccc2nc1N1CCCCC1	68*	nt	-3	7	94*	21*	4
[O-][n+]1onc2c1CCC(=N/O)/C2=N\Nc1ccccc1	40*	nt	1	0	-9	4	13
CCCN1CCC(=O)N([C@H](CSc2ccc(Br)cc2)c2ccccc2)CC1	53*	2	-2	0	22	1	8
Cc1ccc(NCC(=O)N=Nc2c(O)[nH]c3ccc([N+](=O)[O-])cc23)cc1	33	5	1	1	0	-4	nt
CCn1cc(NC(=O)CCl)c(C)n1	72*	0	5	-1	-4	0	81*
SMILES	GSTO1 inh	UCH37 inh	Fh CTSL1 inh	PP5 inh	Apaf-1 inh	PAD4 inh	GSTO1 confirm
O=C1C(=O)c2ccccc2C(O)=C1CCCCl	68*	nt	8	4	83*	3	73*
CC(=NNc1ncc(Br)cn1)c1cccc([N+](=O)[O-])c1	nt	6	nt	nt	nt	nt	nt
Oc1cccc(O)c1O	62*	nt	-4	5	2	-3	7
COc1ccc(C=Nn2cncn2)cc1COc1ccc(NC(C)=O)cc1	nt	2	nt	nt	nt	nt	nt
O=C1C2C(c3ccccc3)C=CC(c3ccccc3)C2C(=O)N1C1CCCCC1 (configuration not stated)	-4	3	-4	-6	15	-13	nt
COc1ccc(CCC(=O)NN=Cc2cccs2)cc1	nt	1	nt	nt	nt	nt	nt
COc1ccc(C(=O)/C=C(\C)Nc2ccc(NC(C)=O)cc2)cc1	1	10	-1	2	1	0	nt
Cc1oc2c(O)c(O)ccc2c(=O)c1-c1cnn(-c2ccccc2)c1	59*	12	13	-1	18	7	23
COc1cccc(/C=N/NC(N)=S)c1OCc1cccc(Cl)c1	-1	nt	17*	1	12	-1	nt
Oc1ccc(Cl)cc1C1=Nc2ccccc2N=C(c2ccco2)C1	15	5	6	3	3	-1	nt
O=C(CN1CCN(c2cccc(Cl)c2)CC1)N1CCCC1	-1	0	2	0	-8	-2	nt
CC(C)[C@H](NC(=O)OCc1ccccc1)C(=O)NC(C=O)Cc1ccccc1 (some centres not stated)	7	2	113*	1	11	3	nt
N#Cc1ccccc1OCC(=O)Nc1c(C(=O)C2CC2)oc2ccccc12	81*	-38	6	3	24	0	98*
N=C1CCC(=N)c2c1c(O)c1ccccc1c2O	77*	nt	19*	3	77*	43*	77*
COc1ccc([C@@H]2OC2(C(N)=O)C(N)=O)cc1	-5	5	1	-1	-22	-6	nt
COc1ccc(OC)c(C=NNC(=O)C(=O)N2CCCC2)c1	nt	1	nt	nt	nt	nt	nt
CN1C(=O)c2ccccc2C(C(=O)O)C1c1cccc(Cl)c1 (configuration not stated)	-1	-3	-3	1	2	-8	nt
CC1=NN(c2ccccc2)C(=O)/C1=C\C=C1\N(C)c2ccccc2C1(C)C	3	7	6	8	34	-2	nt
CCOC(=O)c1cccc2c1-c1ccccc1C2=NO	nt	3	nt	nt	nt	nt	nt
Nc1ccc(N2CCCCC2)c2nonc12	92*	21*	79*	11*	97*	69*	62*
O=S(=O)(c1ccccc1)c1cc(O)ccc1O	64*	2	-2	-2	-1	2	9
Oc1ccc(-c2csc(Nc3cccc4ccccc34)n2)cc1O	62*	-9	7	5	20	-21	5
Cc1sc2ncnc(NN=Cc3ccc(O)cc3)c2c1C	nt	8	nt	nt	nt	nt	nt
O=CN/C=C/c1cc(O)ccc1O	72*	-19	0	-2	6	2	7
COc1ccc2nc(Nc3sc4c(c3C(N)=O)CCCC4)sc2c1	42*	-21	3	1	17	-57	25
C1=CC2=NC34CCCCC3CC3=C(CCCC3)N4C2=CC1=NC1CCCCC1 (configuration not stated)	76*	2	-2	-1	37	7	8

Screening results: PubChem, several laboratories
